Results: ChEMBL document CHEMBL1139474, “Cellular apoptosis and cytotoxicity of phenolic compounds: a quantitative structure-activity relationship study” (J Med Chem, 2005)

Legend:
L1210 [1] = assay: Cytotoxicity against mouse L1210 cells; conditions: for log(1/ID50): mouse, l1210
L1210 [2] = assay: Activity against caspase-mediated apoptosis in mouse L1210 cells at 0.1 mM; format: functional
MCF7 = assay: Cytotoxicity against human MCF7 cells
L1210 [3] = assay: Activity against caspase-mediated apoptosis in mouse L1210 cells; format: functional
CCRF-CEM = assay: Cytotoxicity against human CCRF-CEM cells
[4] = Cytotoxicity against human CEM/VLB cells
HL-60 [5] = assay: Cytotoxicity against human HL60 cells; format: cell-based
Summary of the method: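 HL-60 cells grown at 37 °C in RPMI with L-glutamine and 10% FBS, then seeded at (2–5) × 10⁴ cells/mL, in duplicate, at eight or more concentrations. Compounds were diluted in unsupplemented RPMI and added 1:10. After 48 h of continuous exposure, CyQUANT GR nucleic-acid dye fluorescence was read (ex 485/em 530 nm). IC50 is the concentration giving 50% lower fluorescence than controls, taken from the dose-response curve.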

L1210 [6] = assay: Induction of apoptosis in mouse L1210 cells at 151 uM; format: functional
Summary of the method: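 L1210 cells at 4 × 10⁴ cells/mL were incubated with or without the phenol for 12 h at 37 °C. Caspase activity was then measured in a homogeneous fluorimetric assay: DEVD-rhodamine 110 substrate in incubation buffer was added for 2 h at 37 °C, and fluorescence was read at 521 nm with excitation at 490 nm.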

HL-60 [7] = assay: Induction of DNA fragmentation in human HL60 cells after 16 hrs; format: functional, cell-based; conditions: HL-60, 16 h

Compound | log(1/ID50) (L1210 [1]) | Activity (L1210 [2]) [%] | log(1/ID50) (MCF7) | log(1/ID50) (L1210 [3]) | log(1/ID50) (CCRF-CEM) | log(1/ID50) [4] | log(1/ID50) (HL-60 [5]) | Activity (L1210 [6]) [%] | IC50 (HL-60 [7]) [µM] | IC50 (L1210 [1]; Mus musculus, L1210) [µM]
Oc1ccc(Oc2ccccc2)cc1 | 4.97 | <15 | 3.99 | 0.19 |  |  |  |  |  | 
CC(C)(c1ccc(O)cc1)c1ccc(O)cc1 [BISPHENOL A] |  | <15 |  |  | 4.18 | 3.96 |  |  |  | 
O=[N+]([O-])c1ccc(O)cc1 [P-NITROPHENOL] | 3.45 | <15 |  | 1 | 3.28 | 3.36 |  |  |  | 
CCCCCCOc1ccc(O)cc1 | 5.5 | <15 |  |  | 5.34 | 5.37 |  |  |  | 
CCCc1ccc(O)cc1 | 4.04 | <15 |  |  | 3.72 | 3.73 |  |  |  | 
Oc1ccc(I)cc1 | 3.86 | <15 |  |  | 4.29 | 3.86 |  |  |  | 
CC/C(=C(/CC)c1ccc(O)cc1)c1ccc(O)cc1 [DIETHYLSTILBESTROL] |  |  |  |  |  |  | 4 |  |  | 
C[C@]12CC[C@@H]3c4ccc(O)cc4CC[C@H]3[C@@H]1CC[C@@H]2O [ESTRADIOL] |  |  |  |  |  |  | 3.6 |  |  | 
Oc1ccc(Cl)cc1 [PARACHLOROPHENOL] | 4.29 | <15 |  |  | 3.45 | 3.89 |  |  |  | 
Oc1ccccc1 [PHENOL] | 3.27 | <15 | 2.56 | -0.2 | 3.27 | 2.65 | 3.05 |  |  | 
CCCOc1ccc(O)cc1 [1-hydroxy-4-propoxybenzene] | 4.85 | <15 |  | 0.09 |  |  | 3.7 |  |  | 
NC(=O)c1ccc(O)cc1 | 2.48 | <15 |  |  | 2.23 | 2.38 |  |  |  | 
Cl.Nc1ccc(O)cc1 [4-AMINOPHENOL HYDROCHLORIDE] | 5.09 | <15 |  |  | 4.61 | 1.94 | 4.5 |  |  | 
COc1ccc(O)c(C(C)(C)C)c1.COc1ccc(O)cc1C(C)(C)C [BUTYLATED HYDROXYANISOLE] | 3.82 |  |  | 2.71 |  |  |  | 15 | 1380 | 
NS(=O)(=O)c1ccc(O)cc1 | 2.5 | <15 |  |  | 2.31 | 2.11 |  |  |  | 
CC(=O)Nc1cccc(O)c1 [METACETAMOL] | 2.65 | <15 |  | 1.1 |  |  |  |  |  | 
C[C@]12CCc3c(ccc4cc(O)ccc34)[C@@H]1CCC2=O [EQUILENIN] |  |  |  |  |  |  | 3.9 |  |  | 
Cc1cccc(O)c1 [METACRESOL] | 3.54 | <15 |  | 0.45 |  |  |  |  |  | 
CCOc1ccc(O)cc1 [1-hydroxy-4-ethoxybenzene] | 4.64 | <15 | 3.7 |  |  |  |  |  |  | 
CCc1ccc(O)cc1 | 3.86 | <15 | 2.91 |  | 3.79 | 3.84 |  |  |  | 
Cc1ccccc1O [ORTHOCRESOL] | 3.52 | <15 |  | 1.87 |  |  |  |  |  | 
N#Cc1cccc(O)c1 | 3.11 | <15 |  | 1.11 |  |  |  |  |  | 
CCCCc1ccc(O)cc1.Cl |  | <15 |  |  |  |  | 3.52 |  |  | 
Cc1ccc(O)cc1 [p-CRESOL] | 3.85 | <15 |  |  | 3.82 | 4.05 | 3.35 |  |  | 
Nc1ccccc1O [QUESTIOMYCIN B] | 5.16 | <15 |  | 2.29 |  |  |  |  |  | 
COc1ccc(O)cc1 [MEQUINOL] |  | <15 |  | 0.02 | 4.41 | 4.36 | 3.6 |  |  | 
Cc1cc(C(C)(C)C)c(O)c(C(C)(C)C)c1 [BUTYLATED HYDROXYTOLUENE] | 4.04 |  |  | 2.09 |  |  |  |  | 3180 | 91.2
N#Cc1ccc(O)cc1 [4-CYANOPHENOL] | 3.44 | <15 |  | 0.1 |  |  |  |  |  | 
